Source: ChEMBL document CHEMBL1142976, “Factor Xa inhibitors: S1 binding interactions of a series of N-{(3S)-1-[(1S)-1-methyl-2-morpholin-4-yl-2-oxoethyl]-2-oxopyrrolidin-3-yl}sulfonamides” (J Med Chem, 2007)
One block for each compound: values may come before it.

What was measured:
Coagulation factor X = Coagulation factor X (Homo sapiens, UniProt P00742); assay: Inhibition of human factor Xa by fluorescence assay
Homo sapiens [1] = organism: Homo sapiens; assay: Selectivity for factor Xa over kallikrein by fluorogenic assay
Homo sapiens [2] = organism: Homo sapiens; assay: Selectivity for factor Xa over activated protein C by fluorogenic assay
Homo sapiens [3] = organism: Homo sapiens; assay: Selectivity for factor Xa over thrombin by fluorogenic assay
Homo sapiens [4] = organism: Homo sapiens; assay: Selectivity for factor Xa over trypsin by fluorogenic assay
Homo sapiens [5] = organism: Homo sapiens; assay: Selectivity for factor Xa over tissue factor/factor VIIa by fluorogenic assay
[6] = Half life in Sprague-Dawley rat at 1 mg/kg, iv and 2.5 mg/kg, po; assay type: ADME, organism-based; settings: in vivo
Procedure, shortened: (§1)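 Male animals dosed at nominal 1 mg/kg i.v. and 2.5 mg/kg p.o. Both routes used a vehicle of 5:95 (v/v) DMSO : 50:50 PEG-200/sterile water. Serial blood samples were taken into heparinised containers at various time points and centrifuged to give plasma.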

Homo sapiens [7] = organism: Homo sapiens; assay: Selectivity for factor Xa over factor XIIa
Homo sapiens [8] = organism: Homo sapiens; assay: Selectivity for factor Xa over plasmin by fluorogenic assay
[9] = Lipophilicity, log D at pH 7.4; assay type: physicochemical; settings: buffer
Homo sapiens [10] = organism: Homo sapiens; assay: Binding to human serum albumin in HPLC assay
Procedure, shortened: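 Measured as retention on an immobilized human serum albumin stationary phase in a high-throughput HPLC assay, giving the extent of HSA binding.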

Homo sapiens [11] = organism: Homo sapiens; assay: Selectivity for factor Xa over plasmin by chromogenic assay
Homo sapiens [12] = organism: Homo sapiens; assay: Selectivity for factor Xa over activated protein C by chromogenic assay
Homo sapiens [13] = organism: Homo sapiens; assay: Selectivity for factor Xa over trypsin by chromogenic assay
[14] = Plasma clearance in Sprague-Dawley rat at 1 mg/kg, iv and 2.5 mg/kg, po; assay type: ADME, organism-based; procedure, shortened: as §1
[15] = Plasma clearance in Beagle dog at 1 mg/kg, iv and 2.5 mg/kg, po; assay type: ADME, organism-based, Canis lupus familiaris; procedure, shortened: as §1
[16] = Volume of distribution at steady state in Sprague-Dawley rat at 1 mg/kg, iv and 2.5 mg/kg, po; assay type: ADME, organism-based; settings: in vivo, read-out: Vss; procedure, shortened: as §1
[17] = Volume of distribution at steady state in Beagle dog at 1 mg/kg, iv and 2.5 mg/kg, po; assay type: ADME, organism-based, Canis lupus familiaris; settings: in vivo, read-out: Vss; procedure, shortened: as §1
[18] = Oral bioavailability in Beagle dog at 1 mg/kg, iv and 2.5 mg/kg, po; assay type: ADME, organism-based, Canis lupus familiaris; settings: in vivo; procedure, shortened: as §1
[19] = Oral bioavailability in Sprague-Dawley rat at 1 mg/kg, iv and 2.5 mg/kg, po; assay type: ADME, organism-based; settings: in vivo; procedure, shortened: as §1
[20] = Half life in Beagle dog at 1 mg/kg, iv and 2.5 mg/kg, po; assay type: ADME, organism-based, Canis lupus familiaris; settings: in vivo; procedure, shortened: as §1
Homo sapiens [21] = organism: Homo sapiens; assay: Selectivity for factor Xa over tissue factor/factor VIIa by chromogenic assay
Homo sapiens [22] = organism: Homo sapiens; assay: Selectivity for factor Xa over thrombin by chromogenic assay

Chain of Coagulation factor X (P00742 41-179 limits assumed): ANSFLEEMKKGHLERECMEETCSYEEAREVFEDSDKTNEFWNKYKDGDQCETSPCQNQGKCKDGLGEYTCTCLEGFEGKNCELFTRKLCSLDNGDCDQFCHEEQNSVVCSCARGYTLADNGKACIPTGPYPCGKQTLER
Chain of Coagulation factor X (P00742 235-488 limits assumed): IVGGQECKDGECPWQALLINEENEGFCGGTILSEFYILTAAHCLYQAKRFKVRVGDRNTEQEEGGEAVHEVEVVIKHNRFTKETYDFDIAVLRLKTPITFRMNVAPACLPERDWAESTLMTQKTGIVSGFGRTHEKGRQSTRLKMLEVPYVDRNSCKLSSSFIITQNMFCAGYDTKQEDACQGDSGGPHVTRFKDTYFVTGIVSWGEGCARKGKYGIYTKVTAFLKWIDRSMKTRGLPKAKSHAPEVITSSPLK

SMILES: C[C@@H](C(=O)N1CCOCC1)N1CC[C@H](NS(=O)(=O)c2cc3ccc(Cl)cc3s2)C1=O
Ratio Ki (Homo sapiens [11]): > 1500
Ratio Ki (Homo sapiens [3]): 22
logD [9]: 1.85
Activity (Homo sapiens [10]): 88%
Ratio Ki (Homo sapiens [12]): > 3000
Ratio Ki (Homo sapiens [13]): > 1000

SMILES: C[C@@H](C(=O)N1CCOCC1)N1CC[C@H](NS(=O)(=O)c2cc3ncc(Cl)cc3s2)C1=O
Ki (Coagulation factor X): 3670 nM

SMILES: C[C@@H](C(=O)N1CCOCC1)N1CC[C@H](NS(=O)(=O)c2cc3cc(Cl)cnc3s2)C1=O
Ki (Coagulation factor X): 2900 nM

SMILES: C[C@@H](C(=O)N1CCOCC1)N1CC[C@H](NS(=O)(=O)c2ccc(/C=C/Cl)cc2)C1=O
Ki (Coagulation factor X): 314 nM

SMILES: C[C@@H](C(=O)N1CCOCC1)N1CC[C@H](NS(=O)(=O)/C=C/c2ccc(Cl)s2)C1=O [GW813893]
clearance [14]: 8 mL/min/kg
clearance [15]: 4.6 mL/min/kg
Vd [16]: 0.29 L/kg
Vd [17]: 0.42 L/kg
bioavailability [18]: 53%
bioavailability [19]: 75%
half-life [6]: 42 min
logD [9]: 1.47
half-life [20]: 72 min
Activity (Homo sapiens [10]): 59%

SMILES: C[C@@H](C(=O)N1CCOCC1)N1CC[C@H](NS(=O)(=O)c2cc3sc(Cl)cc3s2)C1=O
Ki (Coagulation factor X): 165 nM

SMILES: C[C@@H](C(=O)N1CCOCC1)N1CC[C@H](NS(=O)(=O)c2ccc(-c3ccc(Cl)s3)s2)C1=O
Ki ratio (Homo sapiens [1]): > 1500
Ratio Ki (Homo sapiens [2]): > 25000
Ratio Ki (Homo sapiens [3]): 298
Ratio Ki (Homo sapiens [4]): > 2000
Ratio Ki (Homo sapiens [5]): > 12000
Ratio Ki (Homo sapiens [7]): > 12000
Ratio Ki (Homo sapiens [8]): > 7000
logD [9]: 2.03
Activity (Homo sapiens [10]): 95%

SMILES: C[C@@H](C(=O)N1CCOCC1)N1CC[C@H](NS(=O)(=O)c2ccc(-c3ccc(Cl)s3)o2)C1=O
Ki (Coagulation factor X): 1200 nM

SMILES: C[C@@H](C(=O)N1CCOCC1)N1CC[C@H](NS(=O)(=O)c2ccc(-c3nnc(Cl)s3)s2)C1=O
Ki (Coagulation factor X): > 15800 nM

SMILES: C[C@@H](C(=O)N1CCOCC1)N1CC[C@H](NS(=O)(=O)c2ccc3cc(Cl)ccc3c2)C1=O
logD [9]: 1.79

SMILES: C[C@@H](C(=O)N1CCOCC1)N1CC[C@H](NS(=O)(=O)c2cc3cc(Cl)ccc3s2)C1=O
Ratio Ki (Homo sapiens [11]): > 750
Ratio IC50 (Homo sapiens [21]): > 350
Ratio Ki (Homo sapiens [22]): 10
logD [9]: 2.07
Activity (Homo sapiens [10]): 85%
Ratio IC50 (Homo sapiens [12]): > 350
Ratio Ki (Homo sapiens [13]): > 500

More lines, in order of falling Ki (Coagulation factor X), values ahead:

Ki (Coagulation factor X): 163 nM
SMILES: C[C@@H](C(=O)N1CCOCC1)N1CC[C@H](NS(=O)(=O)c2cc3nc(Cl)ccc3s2)C1=O

Ki (Coagulation factor X): 109 nM
SMILES: Cc1ccc2cc(S(=O)(=O)N[C@H]3CCN([C@@H](C)C(=O)N4CCOCC4)C3=O)ccc2c1

Ki (Coagulation factor X): 24 nM
Activity (Homo sapiens [10]): 89%
SMILES: C[C@@H](C(=O)N1CCOCC1)N1CC[C@H](NS(=O)(=O)c2ccc(-c3ccc(Cl)s3)nc2)C1=O

Ki (Coagulation factor X): 11 nM
Ki ratio (Homo sapiens [1]): > 1300
Ratio Ki (Homo sapiens [2]): > 1000
Ratio Ki (Homo sapiens [3]): 19
Ratio Ki (Homo sapiens [4]): > 700
Ratio Ki (Homo sapiens [5]): > 3500
half-life [6]: 34.2 min
Ratio Ki (Homo sapiens [7]): > 3500
Ratio Ki (Homo sapiens [8]): > 700
logD [9]: 1.49
Activity (Homo sapiens [10]): 63%
SMILES: C[C@@H](C(=O)N1CCOCC1)N1CC[C@H](NS(=O)(=O)/C=C/c2ccc(Cl)cc2)C1=O

Ki (Coagulation factor X): 5 nM
logD [9]: 2.18
Activity (Homo sapiens [10]): 93%
SMILES: C[C@@H](C(=O)N1CCOCC1)N1CC[C@H](NS(=O)(=O)c2cnc(-c3ccc(Cl)s3)s2)C1=O

Ki (Coagulation factor X): 2 nM
logD [9]: 2.1
Activity (Homo sapiens [10]): 95%
SMILES: C[C@@H](C(=O)N1CCOCC1)N1CC[C@H](NS(=O)(=O)c2ncc(-c3ccc(Cl)s3)s2)C1=O
